Here are results for two substances from article PMC9586281 (Proceedings of the National Academy of Sciences of the …, 2022).

For series [1] the following is noted: required plasmid transfection for cellular introduction; cited from earlier work.
The next series deals with FOXP3:NFAT. The settings on record: cited from earlier work.
For series [2], the system named is Treg cell-mediated suppression of Tcon cell proliferation. The series is described as follows: Ex vivo suppression assay. Particulars: Treg cells pretreated with peptide, 72 h coculture with Tcon cells. In kind it is cell-based, mice.
Another series concerns the target T1, LZCC FOXP3 (T182-M337) (Homo sapiens, UniProt Q9BZS1).
T1 sequence (Q9BZS1 182-336 limits assumed): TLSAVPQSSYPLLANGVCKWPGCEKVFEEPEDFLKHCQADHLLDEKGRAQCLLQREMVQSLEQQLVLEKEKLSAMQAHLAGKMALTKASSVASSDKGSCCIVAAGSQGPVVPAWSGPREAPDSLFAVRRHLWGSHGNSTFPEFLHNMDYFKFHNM
The experiment in a line: Fluorescence polarization analysis. It counts as binding. Particulars: FPA, 50 nM FITC-labeled peptide, 1× PBS pH 8, 1-15 min room temperature. In a few lines: (§1)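 Solution-phase fluorescence polarization using recombinant truncated FOXP3 as the binding partner. Equilibrium binding constants were determined for stapled peptides and for their native unstapled peptide controls.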
On the technique in general: Fluorescence polarisation rises when a labelled molecule tumbles more slowly, as on binding a larger partner.

The next series has as its target T2, ΔN FOXP3 (T182-P431) (Homo sapiens, UniProt Q9BZS1).
T2 sequence (Q9BZS1 182-431): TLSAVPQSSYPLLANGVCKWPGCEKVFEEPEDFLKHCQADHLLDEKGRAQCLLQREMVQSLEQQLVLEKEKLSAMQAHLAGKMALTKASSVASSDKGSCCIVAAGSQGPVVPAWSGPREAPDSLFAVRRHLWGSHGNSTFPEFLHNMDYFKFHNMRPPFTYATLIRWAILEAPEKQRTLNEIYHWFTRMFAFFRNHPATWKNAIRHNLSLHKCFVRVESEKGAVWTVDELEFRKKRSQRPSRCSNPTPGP
The experiment in a line: Fluorescence polarization analysis. In kind it is binding. Particulars: FPA, 50 nM FITC-labeled peptide, 1× PBS pH 8, 1-15 min room temperature. In a few lines: as §1

In the case of “FOXP3 393–403: nonstructured peptide spanning a loop domain and the Wing1 region of the FKH domain of FOXP3 (KCFVRVESEKG; UniProt Q9BZS1 393-403, looked up, fragment)”, in series [1], the Cell permeability result was “not cell permeable”. For the same substance, the “Inhibition of FOXP3:NFAT” value with FOXP3:NFAT is listed as “partially inhibit FOXP3:NFAT”.
Consider “FOXP3(229-259): native, unstapled peptide control of hFOXP3 residues 229-259 (RAQCLLQREMVQSLEQQLVLEKEKLSAMQAH; UniProt Q9BZS1 229-259, looked up, fragment)”, for which the “Inhibition of Treg cell-mediated suppression of target proliferation” value in series [2] is reported as “no ability to prevent Treg cell–mediated suppression of Tcon cell proliferation”. Besides, the “KD, LZCC FOXP3” value with LZCC FOXP3 (T182-M337) was “no binding”. Further, the “KD, ΔN FOXP3” value with ΔN FOXP3 (T182-P431) is recorded as “no binding”.
